How the values were obtained:
[1] = molecular target: T1, Myosin-IIIb (Homo sapiens) (UniProt Q8WXR4); experiment: Inhibition of MYO3B at 1 uM
T1 sequence (whole entry): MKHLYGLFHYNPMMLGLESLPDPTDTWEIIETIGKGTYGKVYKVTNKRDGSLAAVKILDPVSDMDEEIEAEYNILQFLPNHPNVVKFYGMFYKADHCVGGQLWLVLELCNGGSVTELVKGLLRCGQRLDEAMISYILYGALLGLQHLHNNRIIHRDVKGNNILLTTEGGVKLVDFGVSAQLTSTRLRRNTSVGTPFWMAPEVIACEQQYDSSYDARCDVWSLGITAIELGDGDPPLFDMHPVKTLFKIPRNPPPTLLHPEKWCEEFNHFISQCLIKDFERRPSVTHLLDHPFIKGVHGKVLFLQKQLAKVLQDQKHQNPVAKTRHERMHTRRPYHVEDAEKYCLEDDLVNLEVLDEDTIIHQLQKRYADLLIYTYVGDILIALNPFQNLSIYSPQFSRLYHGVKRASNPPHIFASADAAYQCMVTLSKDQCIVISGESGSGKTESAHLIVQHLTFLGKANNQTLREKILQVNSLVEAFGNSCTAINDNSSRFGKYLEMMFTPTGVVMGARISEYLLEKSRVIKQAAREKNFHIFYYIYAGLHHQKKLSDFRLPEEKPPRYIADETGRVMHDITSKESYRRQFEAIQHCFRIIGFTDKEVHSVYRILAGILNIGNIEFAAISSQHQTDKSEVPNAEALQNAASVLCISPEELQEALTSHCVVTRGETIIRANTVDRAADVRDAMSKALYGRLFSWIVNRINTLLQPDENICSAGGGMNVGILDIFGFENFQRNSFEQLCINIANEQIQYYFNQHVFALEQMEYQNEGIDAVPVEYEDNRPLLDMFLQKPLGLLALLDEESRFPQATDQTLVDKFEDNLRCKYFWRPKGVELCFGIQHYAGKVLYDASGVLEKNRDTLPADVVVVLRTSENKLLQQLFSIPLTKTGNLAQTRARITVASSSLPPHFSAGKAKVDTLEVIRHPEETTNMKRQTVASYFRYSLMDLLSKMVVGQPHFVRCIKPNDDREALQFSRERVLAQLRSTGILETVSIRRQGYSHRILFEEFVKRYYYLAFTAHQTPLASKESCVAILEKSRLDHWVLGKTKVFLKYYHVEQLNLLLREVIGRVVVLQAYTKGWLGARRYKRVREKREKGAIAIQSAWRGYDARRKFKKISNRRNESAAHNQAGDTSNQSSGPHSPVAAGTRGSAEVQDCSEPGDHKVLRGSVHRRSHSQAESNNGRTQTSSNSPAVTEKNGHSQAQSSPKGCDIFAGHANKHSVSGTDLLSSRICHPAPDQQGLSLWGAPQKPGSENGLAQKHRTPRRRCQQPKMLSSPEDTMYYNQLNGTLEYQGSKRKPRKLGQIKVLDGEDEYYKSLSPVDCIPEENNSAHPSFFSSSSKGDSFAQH

[2] = molecular target: T2, NUAK family SNF1-like kinase 2 (Homo sapiens) (UniProt Q9H093); experiment: Inhibition of SNARK at 1 uM
T2 sequence (whole entry): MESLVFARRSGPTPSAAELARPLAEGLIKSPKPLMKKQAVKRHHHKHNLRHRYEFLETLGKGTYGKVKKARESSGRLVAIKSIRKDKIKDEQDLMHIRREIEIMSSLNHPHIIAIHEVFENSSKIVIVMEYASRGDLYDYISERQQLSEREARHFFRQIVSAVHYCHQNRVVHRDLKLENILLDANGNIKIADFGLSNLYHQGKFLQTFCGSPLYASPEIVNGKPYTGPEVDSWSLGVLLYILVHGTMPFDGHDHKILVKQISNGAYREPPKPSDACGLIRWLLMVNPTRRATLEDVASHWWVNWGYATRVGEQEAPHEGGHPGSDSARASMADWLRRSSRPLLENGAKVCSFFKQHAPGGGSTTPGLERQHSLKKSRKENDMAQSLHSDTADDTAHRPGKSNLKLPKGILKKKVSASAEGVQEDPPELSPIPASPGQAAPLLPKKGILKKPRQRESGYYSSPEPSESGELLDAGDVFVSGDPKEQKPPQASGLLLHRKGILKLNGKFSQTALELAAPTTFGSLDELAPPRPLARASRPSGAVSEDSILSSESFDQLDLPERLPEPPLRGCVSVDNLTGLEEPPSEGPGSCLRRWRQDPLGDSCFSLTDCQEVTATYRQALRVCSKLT

[3] = test system: T3, Receptor-type tyrosine-protein kinase FLT3 (Homo sapiens), P36888 [D835H]; experiment: Inhibition of FLT3 D835H mutant at 1 uM
T3 sequence (whole entry): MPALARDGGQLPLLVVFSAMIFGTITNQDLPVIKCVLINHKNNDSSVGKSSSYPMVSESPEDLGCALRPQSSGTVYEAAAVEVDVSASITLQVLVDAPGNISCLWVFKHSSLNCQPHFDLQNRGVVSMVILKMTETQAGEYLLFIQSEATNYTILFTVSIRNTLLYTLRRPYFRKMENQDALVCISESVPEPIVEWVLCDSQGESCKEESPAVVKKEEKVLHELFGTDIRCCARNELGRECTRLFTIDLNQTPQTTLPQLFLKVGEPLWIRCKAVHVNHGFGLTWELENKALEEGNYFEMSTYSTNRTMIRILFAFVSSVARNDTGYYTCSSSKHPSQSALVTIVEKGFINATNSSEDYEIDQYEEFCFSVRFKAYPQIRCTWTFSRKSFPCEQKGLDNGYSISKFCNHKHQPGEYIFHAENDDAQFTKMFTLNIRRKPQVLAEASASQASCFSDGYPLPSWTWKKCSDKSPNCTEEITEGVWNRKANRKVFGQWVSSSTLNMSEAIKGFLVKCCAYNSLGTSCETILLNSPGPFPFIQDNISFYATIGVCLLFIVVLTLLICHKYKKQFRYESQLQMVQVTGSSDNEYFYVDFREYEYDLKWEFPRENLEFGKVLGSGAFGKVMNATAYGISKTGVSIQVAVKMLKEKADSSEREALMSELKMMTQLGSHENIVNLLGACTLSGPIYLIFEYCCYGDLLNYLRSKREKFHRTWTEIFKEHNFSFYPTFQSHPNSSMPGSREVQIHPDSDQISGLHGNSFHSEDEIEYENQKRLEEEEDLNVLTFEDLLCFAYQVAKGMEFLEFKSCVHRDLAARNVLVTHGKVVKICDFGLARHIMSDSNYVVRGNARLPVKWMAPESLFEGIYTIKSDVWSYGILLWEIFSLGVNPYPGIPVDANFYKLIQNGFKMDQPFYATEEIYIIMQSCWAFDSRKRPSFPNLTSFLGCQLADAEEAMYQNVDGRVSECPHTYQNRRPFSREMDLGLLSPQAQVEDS
Summary of the method: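 Single-concentration screen on the Ambit KINOMEscan platform, run against a panel of 250–400 kinases. Per-kinase inhibition was also summarized as S(90), the fraction of kinases inhibited by more than 90%.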

SMILES | inhibition [1] [%] | inhibition [2] [%] | inhibition [3] [%]
CN1CCN(c2ccc(-c3cnc4c(c3)N(Cc3cc(F)ccc3F)CCN4)cn2)CC1 | < 50 | 90 | 72.5
CN1CCN(c2ccc(-c3cnc4c(c3)N(Cc3cc(Cl)ccc3Cl)CCN4)cn2)CC1 | < 50 | 81 | 80
CN1CCN(c2ccc(-c3cnc4c(c3)N(Cc3c(F)ccc(F)c3Cl)CCN4)cn2)CC1 | < 50 | 90 | 73
FC(F)(F)c1ccc(Cl)cc1CN1CCNc2ncc(-c3ccnc(N4CCNCC4)c3)cc21 | < 50 | 93 | 93

Second part, the compound after the results:

inhibition [1] [%] | inhibition [2] [%] | inhibition [3] [%] | SMILES
< 50 | 71 | 81 | CC(=O)N1CCN(c2cc(-c3cnc4c(c3)N(Cc3cc(Cl)ccc3C(F)(F)F)CCN4)ccn2)CC1
– | – | < 50 | O=C(O)c1ccc(-c2cnc3c(c2)N(Cc2cc(Cl)ccc2C(F)(F)F)CCN3)cc1
– | – | < 50 | O=C(c1ccc(-c2cnc3c(c2)N(Cc2cc(Cl)ccc2C(F)(F)F)CCN3)cc1)N1CCCCC1
< 50 | 85 | 82 | CN1CCN(c2ccc(-c3cnc4c(c3)N(Cc3cc(Cl)ccc3C(F)(F)F)CCN4)cn2)CC1
– | – | 77.2 | COC1CCN(C(=O)c2ccc(-c3cnc4c(c3)N(Cc3cc(Cl)ccc3C(F)(F)F)CCN4)cc2)CC1
– | – | 90.1 | O=C(c1ccc(-c2cnc3c(c2)N(Cc2cc(Cl)ccc2C(F)(F)F)CCN3)cc1)N1CCC(N2CCCC2)CC1
